# Assay outcomes: PubChem, The Scripps Research Institute Molecular Screening Center
# This is a sample that favours compounds with a hit; in the whole collection about 0.74% have one here.
# DDE Tn7 FP inh = inhibitors of Tn7 peptide binding to fibrin DD(E), primary screen, biochemical, fluorescence polarization, human fibrin, Tn7 probe | Fibrinogen beta chain (Homo sapiens), P02675 | FP displacement of FITC-Tn7 peptide from fibrin DD(E); 0% = median of compound wells per plate | inhibition, % at 8.3 µM | 370,000 tested, 0.13% active;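 active = inhibition above the mean of compounds falling within the control limits plus 3 SD of them, cut at about 14% in these data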
# Target sequence (P02675 whole entry, looked up): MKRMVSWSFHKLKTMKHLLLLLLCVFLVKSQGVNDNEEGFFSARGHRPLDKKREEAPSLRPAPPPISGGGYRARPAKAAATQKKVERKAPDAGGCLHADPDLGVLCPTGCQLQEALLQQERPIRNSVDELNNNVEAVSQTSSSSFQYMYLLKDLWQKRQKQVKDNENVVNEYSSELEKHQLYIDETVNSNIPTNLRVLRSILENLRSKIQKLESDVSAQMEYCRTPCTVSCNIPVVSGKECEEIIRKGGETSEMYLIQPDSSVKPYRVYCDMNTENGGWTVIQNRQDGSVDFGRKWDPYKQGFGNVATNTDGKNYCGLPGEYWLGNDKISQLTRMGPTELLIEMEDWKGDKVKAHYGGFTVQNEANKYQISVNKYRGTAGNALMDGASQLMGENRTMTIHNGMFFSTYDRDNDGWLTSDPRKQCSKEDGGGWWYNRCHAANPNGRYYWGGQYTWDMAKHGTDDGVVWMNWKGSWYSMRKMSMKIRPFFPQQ
#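 Assay system: Human clot-derived fibrin DD(E) complex | Buffer or medium: Tris/NaCl/CaCl2 buffer, pH 7.8 | Repeats: One replicate per compound | Benchmarks: Aha-Tn7 high control | Measure: % inhibition scaled between sample-field median and high-control FP | Schedule: 10 min plus 3 h, room temperature | Signal: Fluorescence polarization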
# Tn6 DDE FP = inhibitors of Tn6 peptide binding to fibrin DD(E), primary screen, biochemical, fluorescence polarization, human fibrin, Tn6 probe | Fibrinogen beta chain (Homo sapiens), P02675 | 370,000 tested, 0.21% active | AID 720509, 2013 | Fibrin DD(E) TRITC-Tn6 fluorescence polarization displacement | inhibition, % at 8.3 µM;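 active = inhibition above a per-campaign cutoff: mean of compounds within control limits plus 3 SD, cut at about 15% in these data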
# ASAP1 GAP inh = inhibitors of human ASAP1 ArfGAP activity, primary screen, biochemical, fluorescence polarization | Arf-GAP with SH3 domain, ANK repeat and PH domain-containing protein 1 (Homo sapiens), … | ASAP1-stimulated ARF1 GTP hydrolysis, GDP FP detection | inhibition, % at 16.5 µM | 360,000 tested, 0.19% active | AID 624377, 2012; in the data active = inhibition above about 25%
# ARFGAP1 inhibitor = inhibitors of rat ARFGAP1 GAP activity, primary screen, biochemical, fluorescence polarization, GDP tracer; ADP-ribosylation factor GTPase-activating protein 1 (Rattus norvegicus), Q62848; Arfgap1-stimulated ARF1 GTP hydrolysis, GDP FP detection; inhibition, % at 16.5 µM; 360,000 tested, 0.26% active;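 active = inhibition above a per-plate limit, mean inhibition of low control wells plus 3 SD, cut at about 25% in these data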
# Target sequence (Q62848 1-136 limits assumed): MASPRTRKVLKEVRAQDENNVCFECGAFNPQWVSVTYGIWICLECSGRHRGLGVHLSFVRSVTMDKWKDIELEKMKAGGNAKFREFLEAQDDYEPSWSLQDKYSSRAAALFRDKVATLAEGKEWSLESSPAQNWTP
#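 system = rat Arfgap1 catalytic domain, aa 1-136 | technique = FP, GDP Alexa 633 tracer displaced from anti-GDP antibody, 620/688 nm | compound = one concentration, 16.5 µM, DMSO 1.26% | medium = HEPES-based buffer, pH 7.5 | timing = compound-enzyme preincubation 20 min, reaction 120 min, detection 60 min, 25 °C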
# DDE Tn6 FP ctr = DD(E)-Tn6 binding inhibition, counter-screen; shares compounds with Tn6 DDE FP; 680 tested, 2% active; Fibrin DD(E), TRITC-Tn6 fluorescence polarization displacement; 0% = median of compound wells, not DMSO; inhibition, % at 8.3 µM;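 active = inhibition above the mean of test compounds lying between the control limits plus 3 SD of those, cut at about 14% in these data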
# Tn6 DDE conf = inhibitors of Tn6 peptide binding to fibrin DD(E), confirmation, biochemical, fluorescence polarization, human fibrin, Tn6 probe. 680 tested, 10% active. FP displacement of TRITC-Tn6 peptide from DD(E); 0% = per-plate median of test wells. AID 720631, 2013. inhibition, % at 8.3 µM. shares compounds with Tn6 DDE FP;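 active = inhibition above the mean of compounds lying within the control limits plus 3 SD, cut at about 16% in these data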
# Numbers stand for hits; - = inactive; . = not tested or not shown.
SMILES,DDE Tn7 FP inh,Tn6 DDE FP,ASAP1 GAP inh,ARFGAP1 inhibitor,DDE Tn6 FP ctr,Tn6 DDE conf
O=C(CNCc1ccccc1[N+](=O)[O-])N1CCC2(CC1)OCCO2,-,-,.,.,.,.
CSc1cccc(NC(=O)NCc2cccc(CNC(=O)Nc3cccc(SC)c3)c2)c1,-,27,-,-,-,-
COC(=O)Cc1nnn2c1[C@H](C)[C@H](c1ccccc1Br)OC[C@@H]2c1ccccc1,-,-,-,-,.,.
NC1(N2SC(S)=C3CCCC=C32)CCCCC1,-,-,-,-,.,.
Cc1ccc2nc(-c3ccc(C#N)cc3)c(Cc3cccc(F)c3)n2c1,-,-,-,-,.,.
CCC(CC)C(=O)Nc1cccc(C(=O)Nc2ccc(S(=O)(=O)Nc3ccc(C)cc3)cc2)c1,-,19,-,-,-,-
CCC1(C)CC(CCN(Cc2ccco2)C(C)=O)(c2ccccc2)CCO1 (centres undefined),-,17,-,-,-,-
COc1ccccc1CCC(=O)Nc1nccs1,-,-,-,-,.,.
C/C(CC(=O)NCc1ccc(Cl)cc1)=N\NC(=O)c1ccccc1F,-,16,-,-,-,-
C[C@H](CO)N1C[C@H](C)[C@H](CN(C)C(=O)Nc2ccc3c(c2)OCO3)OCc2cnnn2CCCC1=O,-,-,-,-,.,.
COc1ccc(CCC(=O)Nc2nc3c(s2)CN(C)CC3)cc1OC,-,83,-,-,-,-
COc1ccccc1CN1CC(C(=O)NCCc2ccc(C)o2)CCC1=O (centres undefined),-,20,-,-,-,-
COc1ccc(NCc2nnc(SCC(=O)NCc3ccco3)n2-c2ccccc2OC)cc1,-,17,-,-,-,-
COc1cccc(CN(C)CC(=O)NC(=O)NCc2ccco2)c1,-,18,-,-,-,-
COc1ccc(C(=O)Nc2ccccc2-c2nnn(CC(N)=O)n2)cc1,-,-,-,-,.,.
COc1ccccc1CCC(=O)Nc1ncc(C)s1,-,15,-,-,-,-
COc1ccc(CNC(=O)C[C@H]2C[C@H](C(=O)N3CCOCC3)[C@@]3(CCC4CCCC4)c4[nH]c5cc(-c6ccco6)ccc5c4CCN3C2=O)cc1OC,-,16,-,-,-,-
COc1nc(-c2ccccc2Cl)ccc1C#N,-,18,-,-,-,-
Oc1oc(-c2ccccc2)nc1/C=N/c1ccccn1,-,-,-,-,.,.
CC(C)NC(=O)C(=O)Nc1ccc2c(c1)N(S(=O)(=O)c1cccs1)CCC2,-,-,-,-,.,.
CCC(=O)Nc1ccc(NC(=O)CSc2nnc(-c3ccc(O)cc3)n2CC2CCCO2)cc1 (centres undefined),-,20,-,-,-,-
COc1cc(/C=C2/SC(=S)N(Cc3ccccc3)C2=O)cc(Cl)c1O,-,-,-,-,.,.
O=C(NC(c1ccccc1)c1ccccc1)N1CCOCC1,-,16,-,-,-,-
c1ccc(Nc2ccccc2Nc2ccccn2)nc1,-,16,-,-,-,-
COc1ccc(C(=O)NCc2ccc3c(c2)cc(C)n3C)cc1OC,-,37,-,-,-,-
SMILES,DDE Tn7 FP inh,Tn6 DDE FP,ASAP1 GAP inh,ARFGAP1 inhibitor,DDE Tn6 FP ctr,Tn6 DDE conf
C=CCC12C=C(OC)C(=O)C(C1=O)C(c1ccc(OC)cc1)C2C (centres undefined),-,-,.,.,.,.
c1ccc(CNc2ccccn2)cc1,-,-,-,-,.,.
CCCCC1=CC2=CC(=O)C(C)(OC(=O)CC)C(=O)C2=CO1 (centres undefined),-,18,-,-,-,-
CN(C)N1C(N)=C(C#N)C(c2ccc3c(c2)OCO3)C2=C1CCCC2=O (centres undefined),-,15,-,-,-,-
Cc1ccc(NS(=O)(=O)c2ccc(Cl)c(C(=O)Nc3ccccc3-c3nc4ccccc4[nH]3)c2)cc1C,-,16,-,-,-,-
O=C(COC(=O)/C=C/c1ccco1)Nc1ncc(C(F)(F)F)cc1Cl,-,16,-,-,-,-
C[C@@H]1ON(C)[C@H]2C[C@H]3c4[nH]c5cccc(-c6ccccc6)c5c4CCN3C[C@@H]12,-,-,-,-,.,.
Cc1ccc(-n2c(Cc3cccs3)nnc2SCC(=O)Nc2ccccc2-c2ccccc2)cc1,-,-,.,.,.,.
CCCNCC1C(Oc2ccc(Cl)cc2Cl)C(=O)N1c1cccc(C)c1C (centres undefined),-,-,-,-,.,.
Cc1cccc(NC(=O)/C=C/c2ccc([N+](=O)[O-])s2)c1,-,-,-,-,.,.
Cn1c(=O)[nH]c(=O)c2c1nc(NCCCn1ccnc1)n2Cc1ccc(F)cc1,-,15,-,-,-,-
COc1ccc(OC)c(NC(=O)O[C@@H]2CC[C@@]34CCCN3C(=O)CCC[C@H]4C2)c1,-,-,.,.,.,.
COc1ccc(C(CNC(=O)C(=O)NC2CCCCC2)N2CCN(C)CC2)cc1 (centres undefined),-,16,-,-,-,-
CN[C@H]1C[C@@H](c2ccccc2Br)N(C(C)=O)C[C@H]1CO,-,-,-,-,.,.
CCc1nc2ccc(C(=O)NCCOc3ccc(OC)cc3)cn2c1N(CCN(C)C)CC1CC1,-,-,-,-,.,.
COc1ccc(/C=C\C(=O)NCc2ccc3c(c2)cc(C)n3C)cc1OC,-,30,-,-,-,-
COc1cccc(C(=O)NCc2ccc3c(c2)cc(C)n3C)c1,-,22,-,-,-,-
CC(=O)c1ccc(CCCc2ccc(C(C)=O)cc2)cc1,-,-,-,-,.,.
OC1(C#Cc2c(-c3ccsc3)sc3ccccc23)CCCCC1,-,-,-,-,.,.
COc1cc([N+](=O)[O-])cc(/C=C2/SC(=S)N(Cc3ccccc3)C2=O)c1O,-,56,-,-,-,34
CCOC(=O)C1=CCN(S(=O)(=O)c2ccc(F)cc2)C1c1ccc(Cl)cc1 (centres undefined),-,-,-,-,.,.
Cn1c(N)c(S(=O)(=O)N2CCN(c3cccc(Cl)c3)CC2)c(=O)n(C)c1=O,-,16,-,-,-,-
CCOC(=O)C1=CCN(S(=O)(=O)c2ccc(Br)cc2)C1c1ccc(F)cc1 (centres undefined),-,-,-,-,.,.
COc1ccc(-n2nc(C(=O)NCC(=O)NC(C)C)c3ccccc3c2=O)cc1Cl,-,-,-,-,.,.
COc1ccc(S(=O)(=O)N(C)C[C@H]2Oc3ccc(NC(=O)Nc4ccc(C(F)(F)F)cc4)cc3C(=O)N([C@H](C)CO)C[C@@H]2C)cc1,-,81,-,-,-,34
